Test results reported in ChEMBL document CHEMBL3227978, “Azetidine derivatives of tricyclic antidepressant agents” (J Med Chem, 1979).
Active and inactive are the calls of the source. The rule behind the calls is not given here.

Assays:
[1] = system: Mus musculus; assay: Antidepressant activity in ICEM:CET (SPF Caw) mouse assessed as antagonism of reserpine-induced blepharospasm at 25 mg/kg, po administered via gavage 30 mins before reserpine challenge measured 1 hr after reserpine treatment; type: functional, organism-based; set-up: dose 25 mg/kg
Method in brief: (§1)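 Male mice, 18-22 g, groups of ten, housed the evening before with a 9-h fast and water until 2 h before testing. Gavage dosing at 25 mg/kg in 0.5% Methocel, 30 min before reserpine 2.5 mg/kg ip in 0.5% acetic acid. Read blind: blepharospasm scored (Rubin scale) at 1 h, rectal thermocouple temperature at 4 h.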

[2] = system: Mus musculus; assay: Antidepressant activity in ICEM:CET (SPF Caw) mouse assessed as antagonism of reserpine-induced hypothermia at 25 mg/kg, po administered via gavage 30 mins before reserpine challenge measured 4 hrs after reserpine treatment; type: functional, organism-based; set-up: dose 25 mg/kg; method in brief: as §1
[3] = system: Mus musculus; assay: Antidepressant activity in po dosed ICEM:CET (SPF Caw) mouse assessed as antagonism of reserpine-induced hypothermia administered via gavage 30 mins before reserpine challenge measured 4 hrs after reserpine treatment; type: functional
Method in brief: (§2)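 Groups of ten male mice (18-22 g), fasted 9 h with water until 2 h pre-test. Oral gavage in 0.5% Methocel at doses below the 25 mg/kg screen, 30 min before reserpine 2.5 mg/kg ip. Blepharospasm scored blind at 1 h, rectal temperature at 4 h. ED50 estimated by eye-fit linear plots on semilogarithmic paper.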

[4] = system: Mus musculus; assay: Antidepressant activity in po dosed ICEM:CET (SPF Caw) mouse assessed as antagonism of reserpine-induced blepharospasm administered via gavage 30 mins before reserpine challenge measured 1 hr after reserpine treatment; type: functional; method in brief: as §2
[5] = system: Mus musculus; assay: Orientative acute toxicity in po dosed ICEM:CET (SPF Caw) mouse administered via gavage measured for 60 mins after drug dosing by Irwin's test; type: organism-based; conditions: in vivo, 1 h
Method in brief: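 Male ICEM:CET (SPF Caw) mice, 18-22 g. Oral gavage, suspended or dissolved in 0.5% Methocel at 0.1 mL/10 g body weight. Doses of at least 25, 50, 100, 200, 400 and 800 mg/kg, four animals per dose. Animals were observed closely for 60 min after dosing during Irwin's symptomatologic test, and an approximate LD50 was estimated.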

[6] = system: Mus musculus; assay: Anticonvulsant activity in po dosed ICEM:CET (SPF Caw) mouse assessed as antagonism of pentylenetetrazole-induced flexor-extensor tonic convulsions administered via gavage 30 mins before pentylenetetrazole challenge; type: functional
Method in brief: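 Male mice, 18-22 g, dosed orally by gavage in 0.5% Methocel (0.1 mL/10 g), starting at a 50 mg/kg screening dose, then graded doses. Pentylenetetrazole 130 mg/kg ip given 30 min later. Ten mice per dose and for controls. Dose preventing flexor-extensor tonic convulsions in 50% of animals read from dose-response curves (ED50).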

Row | Compound | Activity [1] | Activity [2] | ED50 [3] | ED50 [4] | LD50 [5] | ED50 [6]
1 | CC(C)(C)N1CC(N2c3ccccc3Sc3ccc(Cl)cc32)C1 | inactive | inactive | – | – | – | –
2 | CC(C)N1CC(CN2c3ccccc3COc3ccccc32)C1 | inactive | inactive | – | – | – | –
3 | CC(C)(C)N1CC(N2c3ccccc3Sc3ccc(C(F)(F)F)cc32)C1 | inactive | inactive | – | – | – | –
4 | CN1CC(N2c3ccccc3CCc3ccccc32)C1 | inactive | inactive | – | – | – | –
5 | c1ccc2c(c1)Sc1ccccc1N2C1CNC1 | inactive | inactive | – | – | – | –
6 | CC(C)(C)N1CC(N2c3ccccc3COc3ccccc32)C1 | inactive | inactive | – | – | – | –
7 | CC(C)(C)N1CC(N2c3ccccc3C=Cc3ccccc32)C1 | inactive | inactive | – | – | – | –
8 | c1ccc2c(c1)CCc1ccccc1N2CC1CNC1 | inactive | inactive | – | – | – | –
9 | c1ccc2c(c1)CCc1ccccc1N2C1CNC1 | inactive | inactive | – | – | – | –
10 | CC(C)(C)N1CC(N2c3ccccc3CCc3ccc(Cl)cc32)C1 | inactive | inactive | – | – | – | –
11 | CNC1CN(C2c3ccccc3COc3ccccc32)C1.O=C(O)/C=C/C(=O)O (single isomer, unassigned; (-)) | – | – | 14.1 mg/kg | 1.3 mg/kg | 100 mg/kg | >50 mg/kg
12 | c1ccc2c(c1)COc1ccccc1N2CC1CNC1 | inactive | inactive | – | – | – | –
13 | CC(C)(C)N1CC(N2c3ccccc3Sc3ccccc32)C1 | inactive | inactive | – | – | – | –
